What was measured:
[1] = target: Adenosine receptor A2a (Rattus norvegicus, UniProt P30543); assay: Displacement of [3H]CGS21680 from adenosine A2A receptor in rat brain striatal membrane after 60 mins; type: cell membranes
[2] = target: T1, Adenosine receptor A3 (Homo sapiens, UniProt P0DMS8); assay: Displacement of [3H]PSB-11 from human recombinant adenosine A3 receptor expressed in CHO cells after 60 mins; type: cell-based
T1 sequence (P0DMS8 whole entry): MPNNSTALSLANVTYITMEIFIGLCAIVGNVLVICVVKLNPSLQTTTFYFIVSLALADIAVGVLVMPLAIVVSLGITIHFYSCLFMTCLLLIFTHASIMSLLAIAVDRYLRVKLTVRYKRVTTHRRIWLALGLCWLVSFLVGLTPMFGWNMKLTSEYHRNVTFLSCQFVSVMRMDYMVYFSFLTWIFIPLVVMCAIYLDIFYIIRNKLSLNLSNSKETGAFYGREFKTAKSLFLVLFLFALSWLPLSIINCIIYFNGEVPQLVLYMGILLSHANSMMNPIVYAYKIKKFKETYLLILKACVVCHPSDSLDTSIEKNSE
Summary of the method: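 Membranes from CHO cells expressing human A3 receptor (30–50 μg protein), pretreated 10–15 min with 0.12 IU/mL adenosine deaminase. [3H]PSB-11 1.0 nM, 60 min at rt, 2.5% DMSO final. Six to seven concentrations over 3 log units. At least 2–3 experiments in duplicate.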

[3] = target: T2, Adenosine receptor A1 (Rattus norvegicus, UniProt P25099); assay: Displacement of [3H]CCPA from adenosine A1 receptor in rat brain cortical membrane after 90 mins
T2 sequence (P25099 whole entry): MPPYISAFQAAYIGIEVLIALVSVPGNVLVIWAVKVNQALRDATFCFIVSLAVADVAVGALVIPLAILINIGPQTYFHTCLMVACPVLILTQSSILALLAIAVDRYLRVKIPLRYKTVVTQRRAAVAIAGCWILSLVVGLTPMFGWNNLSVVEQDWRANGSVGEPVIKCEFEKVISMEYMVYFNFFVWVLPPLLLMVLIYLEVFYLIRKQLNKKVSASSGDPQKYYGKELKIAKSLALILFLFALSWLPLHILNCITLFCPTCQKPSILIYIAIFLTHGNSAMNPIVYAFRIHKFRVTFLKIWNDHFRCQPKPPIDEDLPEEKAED

[4] = Antiinflammatory activity in C57/Bl6 mouse CD4+ T cells assessed as inhibition of anti-CD3/anti-CD28 antibody-stimulated INFgamma production after 18 hrs by ELISA; type: functional, cell-based; details: C57/Bl6, T-cell
Summary of the method: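 Splenic CD4+ T cells from male C57/Bl6 mice (8–12 wk) were isolated by magnetic CD4 beads, resuspended in Panserin 413, and stimulated on plates coated with 0.4 μg/mL anti-CD3 and 2.5 μg/mL anti-CD28 for 18 h, with compound added together with the antibodies. IFN-γ in the supernatant was measured by ELISA, and EC50 was taken from dose-response curves.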

[5] = Prodrug stability in C57/Bl6 mouse CD4+ T cells expressing ecto-5'-nucleotidase assessed as compound remaining at 10 mM after 18 hrs by LC/MS analysis; type: ADME, cell-based; details: t-cell, 10000 µM
Summary of the method: (§1)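 Splenic CD4+ T cells (wild-type or ecto-5'-NT knockout C57/Bl6), about 4×10^5 cells in 200 μL, were stimulated with anti-CD3/anti-CD28 for 18 h with prodrug at initial 10, 5 or 2.5 mM. Prodrug and released nucleoside in the supernatant were quantified by LC-MS/MS (C18, water/methanol with 2 mM ammonium acetate, ESI negative MRM). Each is expressed as a percentage of the total.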

[6] = Prodrug stability in C57/Bl6 mouse CD4+ T cells expressing ecto-5'-nucleotidase assessed as compound remaining at 5 mM after 18 hrs by LC/MS analysis; type: ADME, cell-based; details: t-cell, 5000 µM; summary of the method: as §1
[7] = Prodrug stability in C57/Bl6 mouse CD4+ T cells expressing ecto-5'-nucleotidase assessed as compound remaining at 2.5 mM after 18 hrs by LC/MS analysis; type: ADME, cell-based; details: t-cell, 2500 µM; summary of the method: as §1
[8] = Prodrug stability in ecto-5'-nucleotidase knockout C57/Bl6 mouse CD4+ T cells assessed as compound remaining at 10 mM after 18 hrs by LC/MS analysis; type: ADME, cell-based; details: t-cell, 10000 µM; summary of the method: as §1
[9] = Prodrug stability in ecto-5'-nucleotidase knockout C57/Bl6 mouse CD4+ T cells assessed as compound remaining at 5 mM after 18 hrs by LC/MS analysis; type: ADME, cell-based; details: t-cell, 5000 µM; summary of the method: as §1
[10] = Prodrug stability in ecto-5'-nucleotidase knockout C57/Bl6 mouse CD4+ T cells assessed as compound remaining at 2.5 mM after 18 hrs by LC/MS analysis; type: ADME, cell-based; details: t-cell, 2500 µM; summary of the method: as §1
[11] = Prodrug stability in C57/Bl6 mouse CD4+ T cells expressing ecto-5'-nucleotidase assessed as formation of 2-(cyclohexylmethylthio)adenosine at 10 mM after 18 hrs by LC/MS analysis; type: ADME, cell-based; details: t-cell, 10000 µM, in the assay text read “2-(cyclohexylethylthio)adenosine” for “2-(cyclohexylmethylthio)adenosine”; summary of the method: as §1
[12] = Prodrug stability in C57/Bl6 mouse CD4+ T cells expressing ecto-5'-nucleotidase assessed as formation of 2-(cyclohexylmethylthio)adenosine at 2.5 mM after 18 hrs by LC/MS analysis; type: ADME, cell-based; details: t-cell, 2500 µM; summary of the method: as §1
[13] = Prodrug stability in ecto-5'-nucleotidase knockout C57/Bl6 mouse CD4+ T cells expressing ecto-5'-nucleotidase assessed as formation of 2-(cyclohexylmethylthio)adenosine at 10 mM after 18 hrs by LC/MS analysis; type: ADME, cell-based; details: t-cell, 10000 µM; summary of the method: as §1
[14] = Prodrug stability in ecto-5'-nucleotidase knockout C57/Bl6 mouse CD4+ T cells expressing ecto-5'-nucleotidase assessed as formation of 2-(cyclohexylmethylthio)adenosine at 5 mM after 18 hrs by LC/MS analysis; type: ADME, cell-based; details: t-cell, 5000 µM; summary of the method: as §1
[15] = Prodrug stability in ecto-5'-nucleotidase knockout C57/Bl6 mouse CD4+ T cells expressing ecto-5'-nucleotidase assessed as formation of 2-(cyclohexylmethylthio)adenosine at 2.5 mM after 18 hrs by LC/MS analysis; type: ADME, cell-based; details: t-cell, 2500 µM; summary of the method: as §1
[16] = Prodrug stability in C57/Bl6 mouse CD4+ T cells expressing ecto-5'-nucleotidase assessed as formation of 2-(cyclohexylethylthio)adenosine at 5 mM after 18 hrs by LC/MS analysis; details: t-cell, 5000 µM

Adenosine receptor A2a, sequence (P30543 whole entry): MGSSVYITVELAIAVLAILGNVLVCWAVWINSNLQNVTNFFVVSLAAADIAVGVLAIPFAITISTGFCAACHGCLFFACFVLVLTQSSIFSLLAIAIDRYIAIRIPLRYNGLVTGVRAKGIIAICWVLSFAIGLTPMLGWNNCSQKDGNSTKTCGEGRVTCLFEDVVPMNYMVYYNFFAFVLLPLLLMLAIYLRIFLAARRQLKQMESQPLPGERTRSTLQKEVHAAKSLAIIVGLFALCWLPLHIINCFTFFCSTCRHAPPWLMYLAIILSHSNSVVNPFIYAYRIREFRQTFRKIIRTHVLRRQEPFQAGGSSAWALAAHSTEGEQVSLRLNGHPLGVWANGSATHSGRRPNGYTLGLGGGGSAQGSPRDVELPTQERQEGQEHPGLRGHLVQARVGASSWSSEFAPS

Structure (SMILES)	Ki [1] [nM]	Ki [2] [nM]	Ki [3] [nM]	other results
CCCCCCSc1nc(N)c2ncn([C@@H]3O[C@H](CO)[C@@H](O)[C@H]3O)c2n1	542	2320	256	–
C#CCSc1nc(N)c2ncn([C@@H]3O[C@H](CO)[C@@H](O)[C@H]3O)c2n1	2900	6990	555	–
Nc1nc(SCCc2ccccc2)nc2c1ncn2[C@@H]1O[C@H](CO)[C@@H](O)[C@H]1O	18.5	1810	–	–
Nc1nc(SC2CCCC2)nc2c1ncn2[C@@H]1O[C@H](CO)[C@@H](O)[C@H]1O	793	10400	994	–
Nc1nc(SCCC2CCCCC2)nc2c1ncn2[C@@H]1O[C@H](COP(=O)(O)O)[C@@H](O)[C@H]1O	–	–	–	EC50 [4]: 5700 nM; Stability [5]: 85%; Stability [6]: 87.2%; Stability [7]: 89.2%; Stability [8]: 94.7%; Stability [9]: 95.3%; Stability [10]: 97.3%; Activity [11]: 15%; Activity [12]: 10.8%; Activity [13]: 5.3%; Activity [14]: 4.7%; Activity [15]: 2.7%; Activity [16]: 12.8%
Nc1nc(SCc2ccccc2)nc2c1ncn2[C@@H]1O[C@H](CO)[C@@H](O)[C@H]1O	606	120	927	–
CCCSc1nc(N)c2ncn([C@@H]3O[C@H](CO)[C@@H](O)[C@H]3O)c2n1	1350	–	1270	–
Nc1nc(SCCC2OCCO2)nc2c1ncn2[C@@H]1O[C@H](CO)[C@@H](O)[C@H]1O	1160	3450	1140	–
C=CCSc1nc(N)c2ncn([C@@H]3O[C@H](CO)[C@@H](O)[C@H]3O)c2n1	1520	6640	532	–
Nc1nc(SCC2CCCCC2)nc2c1ncn2[C@@H]1O[C@H](CO)[C@@H](O)[C@H]1O	709	1720	–	–
Nc1nc(SC2CCCCC2)nc2c1ncn2[C@@H]1O[C@H](CO)[C@@H](O)[C@H]1O	2480	≥ 10000	139	–
Nc1nc(SCCC2CCCCC2)nc2c1ncn2[C@@H]1O[C@H](CO)[C@@H](O)[C@H]1O	–	3640	400	EC50 [4]: 50 nM
Nc1nc(SCCC2COCCO2)nc2c1ncn2[C@@H]1O[C@H](CO)[C@@H](O)[C@H]1O (stereo partly specified)	1100	1330	454	–

Source: ChEMBL document CHEMBL1155272, “Nucleoside-5'-monophosphates as prodrugs of adenosine A2A receptor agonists activated by ecto-5'-nucleotidase” (J Med Chem, 2009)
